# CXCR6 inh: CXCR6 (human) receptor inhibition; O00574; CHO-K1 PathHunter CXCR6 beta-arrestin, luminescence; inhibition, % at 20 µM; actives 0.36% (n = 360,000); AID 602244; in the data active = inhibition above about 34%, passing the limit was not always enough;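 also: antagonist mode with CXCL16 agonist at 10 nM final; 0% = 10 nM CXCL16 with DMSO and 100% = unstimulated wells without agonist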
# Target sequence (O00574 whole entry, looked up): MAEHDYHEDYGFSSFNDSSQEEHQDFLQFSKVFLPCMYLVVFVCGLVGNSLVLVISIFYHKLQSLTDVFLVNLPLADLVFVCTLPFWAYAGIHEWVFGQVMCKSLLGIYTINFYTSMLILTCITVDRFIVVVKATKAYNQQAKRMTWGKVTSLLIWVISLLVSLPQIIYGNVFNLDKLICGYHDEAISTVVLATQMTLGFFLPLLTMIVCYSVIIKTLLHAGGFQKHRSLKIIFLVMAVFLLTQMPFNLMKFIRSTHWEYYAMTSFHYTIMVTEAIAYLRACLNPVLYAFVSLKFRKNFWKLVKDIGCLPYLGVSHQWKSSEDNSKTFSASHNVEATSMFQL
# EBI2 antag: blocks human EBI2 receptor beta-arrestin signaling; EBI2 beta-arrestin recruitment, luminescence, 7a,25-OHC stimulated; inhibition, % at 5 µM; actives 0.81% (n = 360,000); AID 651636; in the data active = inhibition above about 38%;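 also: enzyme fragment complementation signal reports receptor beta-arrestin coupling in cells; 0% = agonist plus DMSO wells and 100% = wells without agonist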
# Target sequence (P32249 whole entry, looked up, the tested form may be a part): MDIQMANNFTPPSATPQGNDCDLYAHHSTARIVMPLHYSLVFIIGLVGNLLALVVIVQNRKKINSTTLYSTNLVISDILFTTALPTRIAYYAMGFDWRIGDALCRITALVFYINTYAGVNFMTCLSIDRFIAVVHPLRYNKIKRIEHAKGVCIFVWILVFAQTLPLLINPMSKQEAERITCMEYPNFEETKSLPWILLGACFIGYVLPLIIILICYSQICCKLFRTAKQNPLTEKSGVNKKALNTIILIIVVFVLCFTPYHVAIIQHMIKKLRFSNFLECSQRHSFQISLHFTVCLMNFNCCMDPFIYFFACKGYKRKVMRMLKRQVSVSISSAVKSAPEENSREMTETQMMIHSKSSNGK
# APJ antag: antagonists of human APJ apelin receptor; CHO-K1 APJ beta-arrestin complementation, luminescence; P35414; AID 2521; inhibition, % at 20 µM; actives 0.32% (n = 330,000);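 active = inhibition above about 40% at 20 µM, limit read from the data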;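 also: cells challenged with 10 nM apelin-13 agonist together with compound; plate controls were apelin-13 plus DMSO wells for no effect and DMSO wells lacking apelin-13 for full effect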
# CCR6 antagonist: antagonists of human CCR6 receptor | P51684 | inhibition, % at 20 µM | CHO-K1 CCR6 PathHunter beta-arrestin, luminescence, CCL20-stimulated | actives 0.49% (n = 340,000);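 active = compounds whose inhibition of the agonist-driven luminescence signal at 20 µM reaches about 50%, limit read from the data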;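 also: cells stimulated with CCL20 at 14 nM final; plate controls were DMSO with CCL20 for no effect and DMSO without agonist for full effect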
# APJ agonist: APJ receptor agonism | P35414 | CHO-K1 APJ PathHunter beta-arrestin, luminescence; 0% DMSO wells, 100% apelin | activation, % at 20 µM | actives 0.11% (n = 330,000) | AID 2520;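 active = activation more than six SD over the plate average, tested at 20 µM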;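 also: 0% = DMSO alone and 100% = apelin-13 at 10 nM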
#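 Assay system: CHO-K1 cells stably expressing ProLink-tagged human APJ and arrestin–beta-gal acceptor. Compound dosing: 20 µM single point, 1% DMSO. Times: 16-18 h seeding, 90 min dark compound exposure, 60 min detection. Detection: beta-gal luminescence. Evaluation: APJ–arrestin association signal. Controls: negative DMSO alone, positive Apelin-13 at 10 nM.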
# APJ antag conf: confirmation of human APJ apelin receptor antagonists; inhibition, % at 20 µM; actives 66% (n = 950); APJ beta-arrestin recruitment, luminescence, antagonist mode; AID 2766; shares compounds with APJ antag; in the data active = inhibition above about 50%
# CXCR6 confirm: CXCR6 antagonism confirmation, single concentration; CHO-K1 CXCR6 PathHunter beta-arrestin, luminescence; actives 65% (n = 700); shares compounds with CXCR6 inh; inhibition, % at 20 µM;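 active = mean inhibition over four retests above 40%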;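 also: receptor stimulated with 10 nM CXCL16 agonist; beta-galactosidase fragment complementation upon beta-arrestin recruitment to receptor; plate controls were CXCL16 plus DMSO for no effect and DMSO without CXCL16 for full effect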
# EBI2 antag conf: EBI2 (human) antagonism, single concentration confirmation | shares compounds with EBI2 antag | AID 651997 | inhibition, % at 5 µM | actives 29% (n = 2,400) | EBI2 beta-arrestin luminescence, 7a,25-OHC antagonism;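 active = inhibition of at least 50%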
# EBI2 agonist: EBI2 agonism counter-screen; activation, % at 5 µM; 2,400 tested, under 10 active; shares compounds with EBI2 antag; EBI2-expressing cells, agonist mode, luminescence, 60 min; 0% vehicle, 100% 7α,25-dihydroxycholesterol control; AID 652000;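 active = activation of at least 50%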
# bGal cs: inhibits E. coli beta-galactosidase, counter-screen for EBI2 antagonists. shares compounds with EBI2 antag. purified beta-galactosidase, luminescent Galacton Star, 15 min. inhibition, % at 5 µM. actives 1% (n = 2,400);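 active = replicate-average signal at least 3 plate SD below neutral wells, shown as high inhibition, flagging enzyme-inhibiting false positives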;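 also: 0% = DMSO wells with enzyme and 100% = wells lacking enzyme; higher means stronger loss of beta-gal luminescence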
# The depositor's hits bear a star; . = no result shown. The list is not random: actives were taken first. Their share in the collection is about 1.5%.
SMILES,CXCR6 inh,EBI2 antag,APJ antag,CCR6 antagonist,APJ agonist,CXCR6 confirm,others
Cc1ncc(C(=O)O)n1C(C)c1ccccc1 (centres undefined),3,-2,.,.,.,.,
COc1ccc(OC(=O)N(C)C[C@@H]2OCc3cnnn3CCCC(=O)N([C@H](C)CO)C[C@@H]2C)cc1,90*,-6,.,.,.,4,
CCc1ccc(OCC(=O)N2CCN(Cc3ccc4c(c3)OCO4)CC2)cc1,-9,82*,4,-5,-5,.,EBI2 antag conf=53*;EBI2 agonist=0;bGal cs=6
C[n+]1ccc(-c2ccccc2)c2ccccc21,-3,-6,-14,11,0,.,
CC(C)[C@H]1C(=O)N2CCC[C@H]2[C@]2(O)O[C@](NC(=O)[C@@H]3C=C4c5cccc6[nH]cc(c56)C[C@H]4N(C)C3)(C(C)C)C(=O)N12,-5,5,6,5,16,.,
O=C(/C=C/C=C/c1ccccc1)CC1(O)C(=O)Nc2ccccc21 (centres undefined),5,13,-21,8,-1,.,
CCOC(=O)c1cncn1[C@@H](C)c1ccccc1,3,56*,-2,7,0,.,EBI2 antag conf=30;EBI2 agonist=-1;bGal cs=2
COC(=O)C1=C(C(=O)OC)SC2(S1)C(C(=O)OC)=C(C(=O)OC)Sc1c2ssc1=O,68*,-12,.,86*,.,56*,
Cc1cccc(C)c1-n1nnnc1C(c1cccc2ccccc12)N1CCC(n2c(=O)[nH]c3ccccc32)CC1 (centres undefined),3,42*,.,.,.,.,EBI2 antag conf=35;EBI2 agonist=-1;bGal cs=-18
O=C1NCN(c2ccccc2)C12CCN(C(c1ccnc3ccccc13)c1nnnn1C1CCCC1)CC2 (centres undefined),-3,8,.,.,.,.,
COc1ccc(C2CC(c3c(O)n(CCc4ccccc4)c(=O)[nH]c3=O)=NN2)cc1OC (centres undefined),90*,0,4,104*,-13,104*,
O=c1c2ccccc2nc(-c2ccccc2Cl)n1-c1cccc(O)c1,2,-2,14,0,-2,.,
O=C(CCC(=O)N1CCC2(CC1)OCCO2)Nc1nnc(C2CCCCC2)s1,12,3,15,3,-5,.,
O=C(O)C(Cl)(Cl)Cl,0,2,18,-7,-1,.,
Oc1ccc(Cl)c(Cl)c1Cl,-2,2,2,-13,0,.,
CCN1/C(=C\C=C\C2=[N+](CC)c3ccccc3C2(C)C)C(C)(C)c2ccccc21,63*,6,54*,61*,-18,.,APJ antag conf=106*
CCOC(=O)c1cncn1C(C)c1ccccc1 (centres undefined),-6,48*,-8,6,1,.,EBI2 antag conf=36;EBI2 agonist=0;bGal cs=7
COC(=O)C1=C(c2ccc(F)cc2OCc2ccccc2)C[C@@H]2CC[C@H]1N2C(=O)N1CCC(O)(c2ccc(Cl)cc2)CC1,8,52*,1,7,-2,.,EBI2 antag conf=16;EBI2 agonist=3;bGal cs=-15
CP(=O)(Nc1ccc(Cl)cc1)c1nc2c(s1)CCCC2 (centres undefined),1,-2,16,-3,-4,.,
COc1cccc(CN2CCN(C(=O)COc3ccc4ccccc4c3)CC2)c1,-7,95*,-25,21,2,.,EBI2 antag conf=74*;EBI2 agonist=-1;bGal cs=-9
O=C(COc1ccccc1)N1CCN(CCN2C(=O)c3cccc4cccc(c34)C2=O)CC1,1,50*,-17,8,2,.,EBI2 antag conf=16;EBI2 agonist=1;bGal cs=4
O=C(COc1ccccc1)N1CCN(CC2CC=CCC2)CC1 (centres undefined),1,68*,1,8,2,.,EBI2 antag conf=34;EBI2 agonist=0;bGal cs=8
CCn1c(O)c(N=Nc2ccc(S(=O)(=O)N3CCOCC3)cc2)c(=O)n(CC)c1=S,23,18,56*,29,-5,.,APJ antag conf=55*
COC(=O)C1=C(c2cccc3c2S(=O)(=O)c2ccccc2-3)C[C@@H]2CC[C@H]1N2C(=O)N1CCc2cc(OC)c(OC)cc2C1,-6,-1,-1,4,0,.,
O=C(COc1ccc(Br)cc1)N1CCN(Cc2c[nH]c3ccccc23)CC1,-3,81*,15,-5,1,.,EBI2 antag conf=54*;EBI2 agonist=1;bGal cs=9
SMILES,CXCR6 inh,EBI2 antag,APJ antag,CCR6 antagonist,APJ agonist,CXCR6 confirm,others
Cc1nc2cc(F)ccc2n1C1CCN(Cc2nnnn2CCc2ccccc2)CC1,2,17,10,-7,-6,.,
CCOc1cc(C2C(C#N)=C(N)Oc3c2c(=O)oc2ccccc32)ccc1OC(=O)c1cccs1 (centres undefined),6,-4,-1,1,-1,.,
CCN(CC)c1ccc(/C=C/[N+](=O)[O-])cc1,40*,0,35,44,2,.,
O=[N+]([O-])c1cccc(CN2CCN(Cc3ccc(Cl)cc3)CC2)c1,-9,3,14,11,-3,.,
Cn1c(O)c(C2=NNC(c3ccc(Cl)cc3)C2)c(=O)n(C)c1=O (centres undefined),34*,-6,14,56*,-4,112*,
CCOC(=O)[C@]12Cc3c(cc(OC)c(OC)c3OC)[C@H]1N(C1CCCCC1)C(=O)c1ccccc12,11,71*,.,.,.,.,EBI2 antag conf=-1;EBI2 agonist=6;bGal cs=-11
COc1ccc(OC(=O)N(C)C[C@@H]2OCc3cnnn3CCCC(=O)N([C@@H](C)CO)C[C@H]2C)cc1,1,0,.,.,.,.,
Cc1ccc(OCC(=O)N2CCN(Cc3ccc([N+](=O)[O-])cc3)CC2)cc1,-13,94*,2,4,-1,.,EBI2 antag conf=71*;EBI2 agonist=1;bGal cs=11
CCN1C[C@]2(CO)CC[C@H](OC)[C@@]34C5C[C@H]6[C@H](OC)C5[C@](O)(C[C@H]6OC)[C@@](O)(C(OC)C23)[C@@H]14 (some centres undefined),4,-3,0,-2,-5,.,
Cc1ccc(OCC(=O)N2CCN(C3CCC(c4ccccc4)CC3)CC2)cc1 (centres undefined),-2,82*,11,3,-2,.,EBI2 antag conf=64*;EBI2 agonist=2;bGal cs=2
O=C(COc1ccccc1)N1CCN(CC2CC3C=CC2C3)CC1 (centres undefined),-8,42,6,5,-2,.,
CCOC(=O)[C@]12Cc3cc(Cl)ccc3[C@H]1N(C1CCCCC1)C(=O)c1cc(OC)ccc12,42*,77*,.,.,.,47*,
